According to the RNAGym collection of RNA variant scans (doi:10.1126/science.aae0568):
This sample holds only a part of the variants without activity.

B1: tRNA (parent)
chain: GUUCCGUUGGCGUAAUGGUAACGCGUCUCCCUCCUAAGGAGAAGACUGCGGGUUCGAGUCCCGUACGGAACG

Variants of: B1
Assay: yeast fitness relative to wild type (ratio to wild type); higher = fitter; tRNA-Arg(CCU), competitive growth, 37 C, YPD
Procedure, shortened: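 Amplicons of the tRNA-Arg(CCU) gene were sequenced, 100-nucleotide paired-end, from the start population and from each end population of a pooled yeast competition. The competition, in six parallel replicates, lasted 24 hours in YPD at 37°C. Fitness relative to wild type was calculated from changes in genotype frequencies. Genotypes had to have ≥ 100 starting reads, and estimates < 0.5 were set to 0.5.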

| Variant | yeast fitness |
| --- | --- |
| A21C G44C | 0.627 |
| A15C U59A A69C | ≤ 0.5 |
| U28G C61A | 0.561 |
| G23A C66A | 0.535 |
| U2A C27A C34U | ≤ 0.5 |
| G10A G12A G17U U28C U54C | ≤ 0.5 |
| C22A G23A C33U C34G C60G G67A | ≤ 0.5 |
| U19C A21G C22U | 0.552 |
| C5U G10A A21G G39A G48C | 0.598 |
| C11U C29U C49A | ≤ 0.5 |
| U2G | 0.994 |
| U7C U16A G41C | 0.613 |
| A20C C34A G56C | ≤ 0.5 |
| U19C G25C G51C C60U G67A | 0.545 |
| U13C A20G C49A U59C C62U A65U A70C | 0.53 |
| C34U C61G A65C C66G | ≤ 0.5 |
| C4U A42C C55U | ≤ 0.5 |
| C11A U13C C27A C60A | ≤ 0.5 |
| C11G G18C C49A A70C | ≤ 0.5 |
| C4A C31G A40U | 0.62 |
| A15G C30A C62A | ≤ 0.5 |

| Variant | yeast fitness |
| --- | --- |
| C5U C11A A20C C22G C30U C31G C61A | 0.543 |
| A37G G44A A69U | 0.525 |
| A36G U64C | 0.78 |
| G10A C30G C60G G63A A65U C66U | ≤ 0.5 |
| U16G C34U A40G A43G C62A A69C | ≤ 0.5 |
| A14C A21U A45C A57G | ≤ 0.5 |
| U13A A42C | 1.05 |
| G25C C34G A45U | ≤ 0.5 |
| U8G C24A C30G A40G U47G C55U | 0.512 |
| A21C A57U C62U | ≤ 0.5 |
| G23C A36C A45C G58A G68C | ≤ 0.5 |
| U35G A43U C46G U53C A69C | ≤ 0.5 |
| G12A C24U C27A | 0.575 |
| A40U A45C | 0.871 |
| U35A C46A C49G G52A | 0.572 |
| C29A C31A A40U C49U | ≤ 0.5 |
| U2A C5G G17C G56C A57G G68U | 0.558 |
| U8C C27U | 0.792 |
| U16C G51A A65U A70G | ≤ 0.5 |
| U28A C29G C33U C34G C62A A69G | ≤ 0.5 |
| G6A C11A C24U | ≤ 0.5 |

| Variant | yeast fitness |
| --- | --- |
| U8A C24U U28C A40C G67C | ≤ 0.5 |
| U19A U26A | 0.907 |
| C11G G18A C24U G58A A70G | ≤ 0.5 |
| A37U A45U | 0.64 |
| G9C C33A A70C | 0.826 |
| C4G G6C G25A C29A C31A C33G | 0.59 |
| A15U C22G C31U C46G G63A | ≤ 0.5 |
| C30G A43C C62U | 0.533 |
| C5U U32G G63C C66U | ≤ 0.5 |
| U7A C29G A36C C62A | ≤ 0.5 |
| G9C C34A C46A G56A | ≤ 0.5 |
| G9A C11U C31U U59A | ≤ 0.5 |
| A37U A40C | 0.776 |
| C11G G51C | 0.58 |
| C30G C33G C34U A42U A65C | ≤ 0.5 |
| C5G A42C A57C G68U | ≤ 0.5 |
| A20U U26C C30A U47A A65U | ≤ 0.5 |
| U19G C33G U47A | 0.542 |
| C11G C34U U35A C55U | 0.59 |
| C27G C31U C49G U59A | ≤ 0.5 |
| U28A C29A | 0.598 |

| Variant | yeast fitness |
| --- | --- |
| C5A C33U C46G | ≤ 0.5 |
| A14G U19C G67A | 0.76 |
| U3A C5G C11U C24A C30U A70G | ≤ 0.5 |
| C24G C33U U47G | ≤ 0.5 |
| U8C C22U U53A | ≤ 0.5 |
| C5U C22G C29G U32C | ≤ 0.5 |
| U3G U8A C31A C49A | ≤ 0.5 |
| C4U G12A A20G C22U G68C | ≤ 0.5 |
| A21U C30U A65G C66G | 0.638 |
| C31A A42U | 0.909 |
| C4A C5U G17A C30U G68C | ≤ 0.5 |
| C5G C30U A36U G51C | ≤ 0.5 |
| C5U A14G C33G A40G | ≤ 0.5 |
| C11U G48C | 0.882 |
| U32C G41C U47C | 0.592 |
| U19C C34U A43U G63A A70C | ≤ 0.5 |
| A15G C29A A42C A70U | ≤ 0.5 |
| C4G A15U | 0.824 |
| U3C G12A A21G C46G G50A | ≤ 0.5 |
| G48A G58C C61A | 0.601 |
